# Assay: Toxicity liver stage against HepG2, at 10uM
# Type: cell-based
# Parameters: test concentration 10 uM, cell line HepG2-A16-CD81EGFP
# Settings: human, HepG2-A16-CD81EGFP cells; read-out: INHIBITION
# Method in brief: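 Uninfected HepG2-A16-CD81EGFP cells, 3 × 10^3 per well, 1536-well, plated on prespotted compound at 10 μM final, parasite-free screening media added to match infected plates; puromycin 10 μM positive, DMSO 0.5% negative; run in parallel with 48 h PbLuc assay at 37 °C, 5% CO2; viability by CellTiter-Glo luminescence, normalized to controls.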
row,SMILES,cytotoxicity at 10 µM
1,O=C(NC[C@H]1OC[C@@H](NC2COC2)[C@@H]1O)c1cccs1,0.0331%
2,CC(C)N1C[C@@H](F)[C@@H](OCc2nc3ncccc3[nH]2)C1,5.47%
3,CN1C(=O)C2(CC(=O)Nc3[nH]ncc32)c2cc(F)ccc21 (stereo unspecified),0.488%
4,Cc1nc(NC(=O)CN2C(=O)c3ccccc3NC2C(C)C)sc1C (stereo unspecified),0.585%
5,Cn1ccc2c(C(=O)NC3CN4CCC3CC4)cccc21 (stereo unspecified),-46.8%
6,O=C1CSC(c2ccccc2)c2c(n(C3CCOCC3)[nH]c2=O)N1 (stereo unspecified),-4.69%
7,Nc1nc2c(c(NC(=O)Nc3ccccc3)n1)CCCC2,-9.74%
8,NC(=O)Cc1csc(NC(=O)C2CSCCC(=O)N2)n1 (stereo unspecified),0.722%
9,O=C(NC1CCC1)c1n[nH]c2c1CNCC2,1.67%
10,Cc1cnc(N2C[C@@H]3[C@@H](C2)OCC(=O)N3CC2CC2)nc1,-0.357%
11,O=C(c1ncccn1)N1C[C@@H]2CN(CC3CC3)CCO[C@@H]2C1,6.99%
12,Cc1ccnc(OC[C@]23COC[C@H]2CN(C(=O)c2cnccn2)C3)n1,-7.1%
13,O=C(N1CCCC1)N1Cc2nccn2CC(Cn2ncccc2=O)C1 (stereo unspecified),3.39%
14,Cc1occc1C(=O)N1C[C@@H](C(=O)NCc2ccco2)C[C@H]2OCC[C@H]21,1.08%
15,CCOc1cc(=O)n2c(c1C(=O)OCc1ccc(C)cc1)CCCC2,3.11%
16,COC(=O)c1cc2c(OC)c(OC)c(OC)cc2[nH]1,-0.555%
17,CCOCc1ncn2c1CN(C(=O)Nc1cccc(C)c1)CC2,-8.92%
18,O=C(C1=CCCC1)N1C[C@H](Oc2cccnc2)[C@H]2OCCC[C@H]21,-8.42%
19,CN(Cc1ccccn1)C1COC2(CCN(Cc3nccs3)CC2)C1 (stereo unspecified),-16.2%
20,Cc1ccc(-c2noc(C3CCN3C(=O)c3c(C)noc3C)n2)s1 (stereo unspecified),6.09%
21,C=Cn1cc(CN2CCC(c3ncc(Cl)cc3S(C)(=O)=O)CC2)c(C)n1,7.38%
22,O=C(CCn1ccnc1)N1CC[C@H](Oc2ccc(F)cc2)[C@@H](O)CC1,-3.06%

row,SMILES,cytotoxicity at 10 µM
1,CCn1nccc1CN(C)C(=O)Cn1nc(C)cc1C,6.18%
2,Cc1nc(COC(=O)c2cccnc2C)no1,-0.2%
3,CCN(Cc1ccoc1)C(=O)Nc1ccccc1CN1CCOCC1,-14.8%
4,CC(NC(=O)c1ccc2c(c1)COC2)c1cccc(N2CCOC2=O)c1 (stereo unspecified),14.9%
5,CNS(=O)(=O)CC(=O)N(C1CC1)C1Cc2ccccc2C1,3.45%
6,O=C(NCc1nnc2ccccn12)N1CCOC(c2ccsc2)C1 (stereo unspecified),0.305%
7,CCn1cc(CNc2ccc(Br)c(OC)c2)cn1,5.42%
8,CCNc1cc2c(nn1)CCN(C(=O)c1cc3c(s1)CCOC3)C2,-8.51%
9,Cc1ccc(C(=O)NCc2ccc(N(C)C)cc2)cn1,-6.23%
10,CCN(C)S(=O)(=O)N1CCCC1CC(=O)c1cccs1 (stereo unspecified),-29%
11,CC(C)c1nnc(NC(=O)NC2CCOc3ccccc32)s1 (stereo unspecified),18.1%
12,CN(C)c1nccc(N(C)Cc2ncnn2C)n1,6.09%
13,O=C(CN1CCSC(c2ccccc2)C1)NCc1ccccn1 (stereo unspecified),14.5%
14,O=C1CCCN1c1cccc(CNCc2cc(F)ccc2F)c1,15.8%
15,Cc1cc(C)n(CC2CCCN2C(=O)Cc2cn3ccccc3n2)n1 (stereo unspecified),2.47%
16,CC(Cn1cccn1)NC(=O)Nc1ccc(N(C)C)nc1 (stereo unspecified),14.4%
17,NC(=O)C1CCN(Cn2nc(-c3ccccc3)oc2=O)CC1,-16.8%
18,Cc1n[nH]cc1CNc1ccc2c(c1)N(C(=O)OC(C)(C)C)CCC2,-1.97%
19,CC1CCN(CCNC(=O)c2cncnc2C(C)C)CC1,-12%
20,Cc1cc(C(=O)N2CCn3cc(CN4CCN(C)CC4)nc3C2)no1,-74.7%
21,CN1CCN(Cc2cnc3n2CCN(C(=O)c2ccnnc2)C3)CC1,-81.1%
22,CC(C)NC(=O)N1CC[C@@H]2CN(Cc3ccccc3)S(=O)(=O)[C@@H]2CC1,9.62%

row,SMILES,cytotoxicity at 10 µM
1,O=C(c1ccncc1)N1CCCn2c(CN3CCCCC3)nnc2C1,-5.77%
2,CN(C)C(=O)CCC1CCCN(Cc2cccc(-c3ccccn3)c2)C1 (stereo unspecified),3.45%
3,CN(CC1=CCCN(Cc2cccc(C#N)c2)C1)C(=O)c1ccco1,-5.15%
4,O=C(CSCC1CC1)N1CCCC2(CCC(=O)N(CC3CC3)C2)C1 (stereo unspecified),3.8%
5,OCC1CCCN(c2ncnc3c2Cc2ccccc2OC3)C1 (stereo unspecified),1.44%
6,COc1ccc(CCC(=O)N2CCNCC2C(=O)N2CCCC2)cc1 (stereo unspecified),1.18%
7,O=C1CN(Cc2cn(CC3CCN(C4CCSCC4)CC3)nn2)CCN1,-48.2%
8,CCc1ccc(CN(C)C(=O)C2CC(=O)N(c3cccc(O)c3)C2)nc1 (stereo unspecified),-3.57%
9,CCn1cc(S(=O)(=O)NC2CCCN(CC3CCCCC3)C2)cn1 (stereo unspecified),-7.25%
10,COCCN1CCN(Cc2ccc(C(C)=O)cc2)[C@H]2CS(=O)(=O)C[C@H]21,-0.571%
11,CCc1cc(NCC(N)=O)nc(N2CCCCC2)n1,9.95%
12,O=C(NCCn1ccnc1-c1cc2n(n1)CCCNC2)c1ccncc1,-1.84%
13,CCN(CC1CCOCC1)C(=O)CCNC(=O)c1ccccc1F,-43.1%
14,Cc1cc(Cl)ccc1C(=O)N1C[C@H](C2CC2)[C@@H](N)C1,-46.6%
15,CC(Cn1cncn1)NCc1n[nH]c2c1CCCCC2 (stereo unspecified),-4.39%
16,COc1ccc(C)cc1-n1cnnc1C1CC(=O)N(C)C1 (stereo unspecified),-9.25%
17,Cc1nc(CN(C)Cc2cnc(N3CCOCC3)s2)no1,1.87%
18,COCc1nc(Cn2c(C)cc(C(F)(F)F)cc2=O)no1,-2.74%
19,COc1cc(C)ccc1C(=O)N1CCC2(CCC(=O)N(C(C)C)C2)CC1,3.76%
20,Cc1nccn1Cc1nnc(C2CCCN(Cc3ccncc3)C2)n1C (stereo unspecified),-1.63%
21,COc1ccc(C(=O)N2C[C@@H](CN3CCOCC3)[C@@H](CO)C2)c(C)c1,-13.8%
22,O=C(O)[C@@H]1CN(C(=O)c2ccc3[nH]nnc3c2)C[C@H]1c1cccc(F)c1,-8.66%

row,SMILES,cytotoxicity at 10 µM
1,O=C(c1ccc(F)c(F)c1)N1CCCC(Nc2ccc(F)cc2)C1 (stereo unspecified),-12.1%
2,O=S(=O)(N1CCCC1)N1CCCCC1CCc1ccccc1 (stereo unspecified),-5.65%
3,COc1cccc(N2CCN(C(=O)[C@H](O)C3CCCCC3)CC2=O)c1,-14.1%
4,Cc1nccnc1N1CCC2(CCCN(C3CCOCC3)C2=O)C1 (stereo unspecified),-8.8%
5,COCCc1ncc(CN2CCC(Oc3ccccc3C)CC2)cn1,4.67%
6,O=C(Cc1ccc2c(c1)CCCC2)NCCNc1cnccn1,-0.882%
7,Cc1noc(NC(=O)c2ccc(Br)o2)n1,-3.75%
8,COc1ccnc(N2CCN(C(=O)CN3CCOCC3)CC2)n1,-0.819%
9,O=C(NCCOc1ccc2c(c1)OCO2)C1CC(=O)N(C2CC2)C1 (stereo unspecified),-6.75%
10,CCc1nccn1C1CCCN(C(=O)CCOCC(F)(F)F)C1 (stereo unspecified),-9.39%
11,COc1cc(CNC(=O)c2c(C)noc2C)ccn1,-8.83%
12,CC(C)c1ccc(OCCC(=O)N2CCC(C(N)=O)CC2)cc1,-11.5%
13,Cc1cnn(C2CCCN(C(=O)Cc3ccc4c(c3)CCO4)C2)c1 (stereo unspecified),-5.83%
14,O=C(c1cnn(-c2ccccc2Cl)c1)N1CCN(CCO)CC1,-4.26%
15,COc1c(C2CCCN2CC(=O)Nc2nc(C)cs2)c(C)nn1C (stereo unspecified),-6.76%
16,Cc1cccc(C(=O)N2CCCN(Cc3cnn(C)c3)CC2)n1,-10.5%
17,CCN1CCC(NC(=O)CN2CCCCC2Cn2cc(C)cn2)CC1 (stereo unspecified),0.144%
18,Cc1cc(C)c(CNC(=O)N2CCCC2c2ccccc2)c(=O)[nH]1 (stereo unspecified),-0.818%
19,Cc1nc(CN(C)C2CCN(CCCOc3ccccc3)C2)no1 (stereo unspecified),-9.26%
20,Cc1cnn(CC2CN(Cc3nc(N)c4ccccc4n3)CCO2)c1 (stereo unspecified),5.9%
21,Cc1cc(F)ccc1S(=O)(=O)NCc1cccc(C(=O)N2CCCC2)c1,-1.2%
22,CCCC(=O)N(CCCN1CCOCC1)c1nc2c(F)cccc2s1,-10.7%

row,SMILES,cytotoxicity at 10 µM
1,Cc1cc(C(=O)N2CCO[C@H]3[C@H](Oc4ccccn4)CC[C@@H]32)c(C)[nH]1,-107%
2,O=C(NCC1CCOCC1)[C@H]1C[C@@H]2CCN(Cc3ccccc3)C[C@H]2O1,1.03%
3,Cc1ccc(N2C[C@H]3CCN(Cc4ccncc4)C[C@H]3C2)nn1,-111%
4,CNC(=O)CN1C(=O)CCC12CCCN(Cc1cccc(F)c1)C2 (stereo unspecified),-5.51%
5,c1ccc(CN2CCC3(CC2)CCN(Cc2cccnc2)C3)nc1,-78.6%
6,Cc1ncsc1CN1C[C@@H]2COC[C@]2(C(=O)NC2CC(F)(F)C2)C1,-103%
7,COc1cc(N2C[C@H]3CCC[C@@H](CN(C)C)[C@H]3C2)ncn1,-78.3%
8,O=C(C1CCC1)N1CC[C@H](O)[C@@H]1Cc1cccnc1,-105%
9,c1ccc(O[C@@H]2CO[C@@]3(CCCN(CC4CCOCC4)C3)C2)nc1,-82.6%
10,O=C1CO[C@@H]2CN(Cc3nccs3)C[C@H]2N1Cc1ccncc1,-66.6%
11,O=C(C1CCOCC1)N1C[C@@H]2C[C@@H](c3nc(C4CC4)cs3)O[C@@H]2C1,-10.1%
12,Cn1cccc1C(=O)N1CC2(CCN(C(=O)c3cccnc3)C2)C1,-98.4%
13,CN(Cc1ccco1)[C@@H]1CN(Cc2ccc(F)cc2)C[C@@H]2CCCO[C@@H]21,2.91%
14,CCOCCN1C[C@@H]2CCCO[C@@H]2[C@H](NC(=O)c2cnoc2C)C1,-119%
15,Cn1nnc2c1C(COCc1ccccn1)CN(C(=O)c1cccs1)C2 (stereo unspecified),-11.2%
16,c1cc(CN2C[C@@H]3OCCN(CCN4CCCC4)[C@@H]3C2)ccn1,3.39%
17,Cn1cc(CCC(=O)N2C[C@@H]3CC[C@H]2CN(Cc2ccccc2)C3)cn1,-1.97%
18,COc1ccnc(N2C[C@H]3CC[C@@H](C2)N(CC2CCC2)C3=O)n1,-0.054%

# — ChEMBL document CHEMBL4513216, “Probing the Open Global Health Chemical Diversity Library for Multistage-Active Starting Points for Next-Generation Antimalarials” (ACS Infect Dis, 2020)
